From ChEMBL document CHEMBL1255494, “In vivo comparison of the pharmacodynamic targets for echinocandin drugs against Candida species” (Antimicrob Agents Chemother, 2010)
Converted amounts (≈) assume the structure as drawn. *1 amine or outer side, *2 acyl side, *3 side chain or, on linkers, in order; H or OH if unused. Where a SMILES comes first, the peptide text is derived from it. Bridges are numbered along the chain shown (N, C = ends). [ ]: non-standard residue; d: D form. The star is where a group is joined. hTyr(3S-OH,4S-OH,3'-OSO3H) = N[C@H](C(=O)O)[C@H](O)[C@@H](O)c1ccc(O)c(OS(=O)(=O)O)c1; Orn(4R-OH,5R-OH) = O=C([C@H](C[C@@H](O)[C@@H](O)N[*:3])N[*:1])[*:2]; Pro(3S-OH,4S-Me) = C[C@H]1CN[C@H](C(=O)O)[C@H]1O; X1 = CCCCCOc1ccc(-c2cc(-c3ccc(C(=O)*)cc3)no2)cc1; Gln(3R-OH) = NC(=O)C[C@@H](O)[C@H](N)C(=O)O; Hyp = O=C(O)[C@@H]1C[C@@H](O)CN1

Columns and labels:
Candida parapsilosis [1] = assay: Antifungal activity against Candida parapsilosis 20553.009 after 24 hrs; format: functional; conditions: Lodderomyces parapsilosis, 20553.009, 24 h
Method in brief: (§1)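 MICs by CLSI M27-A3 broth dilution in RPMI 1640, inoculum 0.5 × 10³ to 2.5 × 10³ cells/ml, 35°C. Read visually at 24 h as the lowest concentration giving ≥50% growth reduction versus control. Run on three occasions in duplicate and reported as the mean. C. krusei ATCC 6258 and C. parapsilosis ATCC 22019 served as QC strains.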

Candida parapsilosis [2] = assay: Antifungal activity against Candida parapsilosis 20423.072 after 24 hrs; format: functional; conditions: Lodderomyces parapsilosis, 20423.072, 24 h; method in brief: as §1
[3] = Ratio of fAUC (0 to 24 hrs) in Candida glabrata infected neutropenic ICR Swiss mouse to MIC for Candida glabrata at 1 log kill dose after 24 hrs; format: functional
Candida parapsilosis [4] = assay: Fungistatic activity against Candida parapsilosis infected in neutropenic ICR Swiss mouse after 24 hrs; format: functional
Method in brief: (§2)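 Female ICR Swiss mice, neutropenic via cyclophosphamide s.c. (150 mg/kg day −4, 100 mg/kg day −1 and day +2), infected by tail-vein injection of clinical isolates 2 h before therapy. Intraperitoneal dosing every 24 h for 4 days, 4–6 dose levels from 0.078 to 160 mg/kg, 3 mice per regimen. Kidney CFU counted at 96 h. Sigmoid dose-effect fit gives static dose and 1 log kill dose relative to burden at start of therapy.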

Candida parapsilosis [5] = assay: Antifungal activity against Candida parapsilosis 20450.096 after 24 hrs; format: functional; conditions: Lodderomyces parapsilosis, 20450.096, 24 h; method in brief: as §1
Nakaseomyces glabratus [6] = assay: Antifungal activity against Candida glabrata 5376 after 24 hrs; format: functional; conditions: Nakaseomyces glabratus, 5376, 24 h
Method in brief: (§3)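 Broth microdilution per CLSI M27-A3 in RPMI 1640; inoculum 0.5 × 10³ to 2.5 × 10³ cells/ml, 35°C. […] Three separate occasions in duplicate, mean reported; C. krusei ATCC 6258 and C. parapsilosis ATCC 22019 as daily QC.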

Mus musculus = assay: Protein binding in Candida albicans infected neutropenic ICR Swiss mouse at 80 mg/kg, ip; format: ADME, organism-based; parameters: dose 80 mg/kg, route intraperitoneal; conditions: in vivo
Nakaseomyces glabratus [7] = assay: Antifungal activity against Candida glabrata 5592 after 24 hrs; format: functional; conditions: Nakaseomyces glabratus, 5592, 24 h; method in brief: as §3
Candida parapsilosis [8] = assay: Antifungal activity against Candida parapsilosis 20435.057 after 24 hrs; format: functional; conditions: Lodderomyces parapsilosis, 20435.057, 24 h; method in brief: as §1
[9] = AUC (0 to 24 hrs) in Candida albicans infected neutropenic ICR Swiss mouse at 5 mg/kg, ip; format: ADME, organism-based; parameters: time < 24 hr, dose 5 mg/kg, route intraperitoneal; conditions: plasma
Method in brief: (§4)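 Neutropenic female ICR Swiss mice (cyclophosphamide sc at 150 mg/kg on day −4, 100 mg/kg on day −1 and day +2) infected iv via tail vein with Candida; single ip doses of 5, 20 or 80 mg/kg. Serum drawn from 3 mice per time point at eight time points and assayed by microbiologic assay (C. albicans K1) or […]. Noncompartmental analysis; AUC by trapezoidal rule.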

[10] = Ratio of fAUC (0 to 24 hrs) in Candida albicans infected neutropenic ICR Swiss mouse to MIC for Candida albicans at static dose after 24 hrs; format: functional
[11] = Ratio of AUC (0 to 24 hrs) in Candida parapsilosis infected neutropenic ICR Swiss mouse to MIC for Candida parapsilosis at 1 log kill dose after 24 hrs; format: functional
Method in brief: (§5)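 Neutropenic mice were infected iv and treated 2 h later. Four to six ip dose levels (0.078–160 mg/kg) were given every 24 h for 4 days, 3 mice per regimen. Kidney CFU were counted at 96 h. A sigmoid dose-effect model gave the static and 1-log-kill doses relative to burden at therapy start.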

Candida albicans [12] = assay: Antifungal activity against Candida albicans 580 after 24 hrs; format: functional; conditions: Candida albicans, 580, 24 h; method in brief: as §3
Candida parapsilosis [13] = assay: Antifungal activity against Candida parapsilosis 20385.079 after 24 hrs; format: functional; conditions: Lodderomyces parapsilosis, 20385.079, 24 h; method in brief: as §1
[14] = Ratio of fAUC (0 to 24 hrs) in Candida parapsilosis infected neutropenic ICR Swiss mouse to MIC for Candida parapsilosis at 1 log kill dose after 24 hrs; format: functional
Nakaseomyces glabratus [15] = assay: Antifungal activity against Candida glabrata infected in neutropenic ICR Swiss mouse assessed log reduction in bacterial count […]; format: functional; method in brief: as §2
[16] = Ratio of AUC (0 to 24 hrs) in Candida glabrata infected neutropenic ICR Swiss mouse to MIC for Candida glabrata at static dose after 24 hrs; format: functional; method in brief: as §5
Candida albicans [17] = assay: Antifungal activity against Candida albicans 570 after 24 hrs; format: functional; conditions: Candida albicans, 570, 24 h; method in brief: as §1
Candida parapsilosis [18] = assay: Antifungal activity against Candida parapsilosis 20557.012 after 24 hrs; format: functional; conditions: Lodderomyces parapsilosis, 20557.012, 24 h; method in brief: as §1
Candida albicans [19] = assay: Antifungal activity against Candida albicans K1 after 24 hrs; format: functional; conditions: K1, 24 h; method in brief: as §3
[20] = Ratio of fAUC (0 to 24 hrs) in Candida parapsilosis infected neutropenic ICR Swiss mouse to MIC for Candida parapsilosis at static dose after 24 hrs; format: functional
Candida albicans [21] = assay: Antifungal activity against Candida albicans 98-210 after 24 hrs; format: functional; conditions: 98-210, 24 h; method in brief: as §3
Candida parapsilosis [22] = assay: Antifungal activity against Candida parapsilosis 20423.078 after 24 hrs; format: functional; conditions: Lodderomyces parapsilosis, 20423.078, 24 h; method in brief: as §1
[23] = Ratio of AUC (0 to 24 hrs) in Candida parapsilosis infected neutropenic ICR Swiss mouse to MIC for Candida parapsilosis at static dose after 24 hrs; format: functional; method in brief: as §5
[24] = AUC (0 to 24 hrs) in Candida albicans infected neutropenic ICR Swiss mouse at 80 mg/kg, ip; format: ADME, organism-based; parameters: time < 24 hr, dose 80 mg/kg, route intraperitoneal; conditions: plasma; method in brief: as §4
[25] = Ratio of AUC (0 to 24 hrs) in Candida albicans infected neutropenic ICR Swiss mouse to MIC for Candida albicans at static dose after 24 hrs; format: functional; method in brief: as §5
[26] = AUC (0 to 24 hrs) in Candida albicans infected neutropenic ICR Swiss mouse at 20 mg/kg, ip; format: ADME, organism-based; parameters: time < 24 hr, dose 20 mg/kg, route intraperitoneal; conditions: plasma; method in brief: as §4
Candida parapsilosis [27] = assay: Antifungal activity against Candida parapsilosis 20489.085 after 24 hrs; format: functional; conditions: Lodderomyces parapsilosis, 20489.085, 24 h; method in brief: as §3
Nakaseomyces glabratus [28] = assay: Antifungal activity against Candida glabrata 33609 after 24 hrs; format: functional; conditions: Nakaseomyces glabratus, 33609, 24 h; method in brief: as §3
Nakaseomyces glabratus [29] = assay: Antifungal activity against Candida glabrata 34341 after 24 hrs; format: functional; conditions: Nakaseomyces glabratus, 34341, 24 h; method in brief: as §1
Candida parapsilosis [30] = assay: Antifungal activity against Candida parapsilosis 20562.03 after 24 hrs; format: functional; conditions: Lodderomyces parapsilosis, 20562.03, 24 h; method in brief: as §1
Candida albicans [31] = assay: Antifungal activity against Candida albicans 98-17 after 24 hrs; format: functional; conditions: 98-17, 24 h; method in brief: as §1
Candida parapsilosis [32] = assay: Antifungal activity against Candida parapsilosis 20477.048 after 24 hrs; format: functional; conditions: Lodderomyces parapsilosis, 20477.048, 24 h; method in brief: as §1
Candida parapsilosis [33] = assay: Antifungal activity against Candida parapsilosis 20519.069 after 24 hrs; format: functional; conditions: Lodderomyces parapsilosis, 20519.069, 24 h; method in brief: as §1
[34] = Ratio of AUC (0 to 24 hrs) in Candida glabrata infected neutropenic ICR Swiss mouse to MIC for Candida glabrata at 1 log kill dose after 24 hrs; format: functional; method in brief: as §5
[35] = Ratio of fAUC (0 to 24 hrs) in Candida albicans infected neutropenic ICR Swiss mouse to MIC for Candida albicans at 1 log kill dose after 24 hrs; format: functional

## CCCCCOc1ccc(-c2cc(-c3ccc(C(=O)N[C@H]4C[C@@H](O)[C@@H](O)NC(=O)[C@@H]5[C@@H](O)[C@@H](C)CN5C(=O)[C@H]([C@H](O)CC(N)=O)NC(=O)[C@H]([C@H](O)[C@@H](O)c5ccc(O)c(OS(=O)(=O)O)c5)NC(=O)[C@@H]5C[C@@H](O)CN5C(=O)[C@H]([C@@H](C)O)NC4=O)cc3)no2)cc1 [MICAFUNGIN] (X1-[Orn(4R-OH,5R-OH)]T[Hyp][hTyr(3S-OH,4S-OH,3'-OSO3H)][Gln(3R-OH)][Pro(3S-OH,4S-Me)]; lactam 1-C)
Candida parapsilosis [1]
  MIC: 1 µg/mL (≈ 0.787 µM)
Candida parapsilosis [2]
  MIC: 0.25 µg/mL (≈ 0.197 µM)
[3]
  Ratio: 9.45
Candida parapsilosis [4]
  Activity: 32.3 mg/kg
Candida parapsilosis [5]
  MIC: 0.25 µg/mL (≈ 0.197 µM)
Nakaseomyces glabratus [6]
  MIC: 0.008 µg/mL (≈ 0.0063 µM)
Mus musculus
  Activity: 99.75%
Nakaseomyces glabratus [7]
  MIC: 0.016 µg/mL (≈ 0.0126 µM)
Candida parapsilosis [8]
  MIC: 0.5 µg/mL (≈ 0.394 µM)
[9]
  AUC(0-t) at 24 h: 138 µg·h/mL
[10]
  Ratio: 12.7
[11]
  Ratio: 3090
Candida albicans [12]
  MIC: 0.008 µg/mL (≈ 0.0063 µM)
Candida parapsilosis [13]
  MIC: 0.5 µg/mL (≈ 0.394 µM)
[14]
  Ratio: 7.73
Nakaseomyces glabratus [15]
  Activity: 5.88 mg/kg
[16]
  Ratio: 1542
Candida albicans [17]
  MIC: 0.02 µg/mL (≈ 0.0157 µM)
Candida parapsilosis [18]
  MIC: 0.25 µg/mL (≈ 0.197 µM)
Candida albicans [19]
  MIC: 0.016 µg/mL (≈ 0.0126 µM)
[20]
  Ratio: 4.95
Candida albicans [21]
  MIC: 0.016 µg/mL (≈ 0.0126 µM)
Candida parapsilosis [22]
  MIC: 0.5 µg/mL (≈ 0.394 µM)
[23]
  Ratio: 1981
[24]
  AUC(0-t) at 24 h: 1400 µg·h/mL
[25]
  Ratio: 5299
[26]
  AUC(0-t) at 24 h: 520 µg·h/mL
Candida parapsilosis [27]
  MIC: 0.12 µg/mL (≈ 0.0945 µM)
Nakaseomyces glabratus [28]
  MIC: 0.016 µg/mL (≈ 0.0126 µM)
Nakaseomyces glabratus [29]
  MIC: 0.06 µg/mL (≈ 0.0472 µM)
Candida parapsilosis [30]
  MIC: 0.5 µg/mL (≈ 0.394 µM)
Candida albicans [31]
  MIC: 0.03 µg/mL (≈ 0.0236 µM)
Candida parapsilosis [32]
  MIC: 0.5 µg/mL (≈ 0.394 µM)
Candida parapsilosis [33]
  MIC: 1 µg/mL (≈ 0.787 µM)
[34]
  Ratio: 3778
[35]
  Ratio: 25.2
